According to ChEMBL document CHEMBL1124662, “Antiinflammatory activity of a series of substituted 2,3-dihydro-6-hydroxypyrimido[2,1-f]purine-4,8(1H,9H)-diones” (J Med Chem, 1989):

Tests used:
[1] = test system: Rattus norvegicus; test: Prophylactic antiinflammatory activity against adjuvant arthritic rat at dose of 25 mg/kg in noninjected 2 degree paw.; format: functional
In short: (§1)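 Heat-killed Mycobacterium tuberculosis ground and homogenized in paraffin oil (6 mg/mL); 0.1 mL injected into left hind paw. Drug dosed 1 h before challenge, then daily for 21 consecutive days; controls received methylcellulose. Both hind paw volumes measured by plethysmograph immediately and on day 21; % inhibition of Δ paw volume.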

[2] = test system: Rattus norvegicus; test: Antiinflammatory activity against reverse passive Arthus reaction-synovitis in rat at dose of 50 mg/kg per orally.; format: functional; conditions: po
In short: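 Lewis rats dosed orally with drug or placebo 1 h before iv bovine serum albumin in saline, then 0.54 mg rabbit anti-BSA antibody intraarticular in one knee, saline in the other, under light anesthesia. Second oral dose at 3 h; the dose used is the total given before and after induction.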

[3] = test system: Rattus norvegicus; test: Prophylactic antiinflammatory activity against adjuvant arthritic rat at dose of 25 mg/kg in noninjected 1 degree paw.; format: functional; in short: as §1
[4] = test system: Rattus norvegicus; test: Prophylactic antiinflammatory activity against adjuvant arthritic rat at dose of 50 mg/kg in noninjected 1 degree paw.; format: functional; in short: as §1
[5] = test system: Rattus norvegicus; test: Prophylactic antiinflammatory activity against adjuvant arthritic rat at dose of 50 mg/kg in noninjected 2 degree paw.; format: functional; in short: as §1
[6] = test system: Rattus norvegicus; test: Prophylactic anti-inflammatory activity in adjuvant arthritic rat at 12.5 mg/kg in noninjected 1 degree paw; format: functional; in short: as §1
[7] = test system: Rattus norvegicus; test: Prophylactic anti-inflammatory activity in adjuvant arthritic rat at 12.5 mg/kg in noninjected 2 degree paw; format: functional; in short: as §1
[8] = test system: Rattus norvegicus; test: Prophylactic oral administration in adjuvant arthritic rat model at 25 mg/kg in noninjected 2 degree paw; format: functional; in short: as §1
[9] = Therapeutic oral administration in adjuvant arthritic rat model at 25 mg/kg in noninjected 2 degree paw; format: ADME, organism-based; parameters: dose 25 mg/kg, route oral
In short: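 Adjuvant arthritis (heat-killed M. tuberculosis in paraffin oil, 6 mg/mL, 0.1 mL into left hind paw) left to develop 7 days before first oral dose; treatment continued 35 days. Controls given methylcellulose; hind paw volumes measured by plethysmograph as Δ paw volume; % inhibition.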

[10] = test system: Rattus norvegicus; test: Prophylactic anti-inflammatory activity in adjuvant arthritic rat at 6.25 mg/kg in noninjected 2 degree paw; format: functional; in short: as §1
[11] = test system: Rattus norvegicus; test: Prophylactic anti-inflammatory activity in adjuvant arthritic rat at 6.25 mg/kg in noninjected 1 degree paw; format: functional; in short: as §1
[12] = test system: Rattus norvegicus; test: Prophylactic anti-inflammatory activity in adjuvant arthritic rat at 25 mg/kg in noninjected 1 degree paw; format: functional; in short: as §1

Row | SMILES | inhibition in vivo at 25 mg/kg [1] | inhibition in vivo at 50 mg/kg [2] | inhibition in vivo at 25 mg/kg [3] | inhibition in vivo at 50 mg/kg [4] | inhibition in vivo at 50 mg/kg [5] | inhibition in vivo at 12.5 mg/kg [6] | inhibition in vivo at 12.5 mg/kg [7] | ED50 [8] | ED50 [9] | inhibition in vivo at 6.25 mg/kg [10] | inhibition in vivo at 6.25 mg/kg [11] | inhibition in vivo at 25 mg/kg [12]
1 | CCCc1c(O)n(Cc2ccc(F)cc2)c2nc3c(n2c1=O)C(=O)N(C)CN3C | 56% | 0% | 0% | – | – | – | – | – | – | – | – | –
2 | CN1CN(C)c2nc3n(Cc4ccccc4)c(O)c(Sc4ccccc4)c(=O)n3c2C1=O | – | – | – | 15% | 23% | – | – | – | – | – | – | –
3 | Cc1c(O)n(Cc2ccccc2)c2nc3c(n2c1=O)C(=O)N(C)CN3C | 22% | 0% | 0% | 46% | 69% | 0% | 36% | – | – | – | – | –
4 | C/C=C/Cc1c(O)n(Cc2ccccc2)c2nc3c(n2c1=O)C(=O)N(C)CN3C | 40% | 0% | 24% | 44% | 71% | 20% | – | – | – | – | – | –
5 | C/C(=C/Cc1c(O)n(Cc2ccccc2)c2nc3c(n2c1=O)C(=O)N(C)CN3C)C(F)(F)F | 74% | 25% | 45% | – | – | 47% | 64% | 8.8 mg/kg | 4 mg/kg | 60% | 33% | –
6 | CCCc1c(O)n(Cc2ccccc2)c2nc3c(n2c1=O)C(=O)N(C)CN3C | 65% | 45% | 24% | 38% | 70% | 16% | 38% | – | – | – | – | –
7 | CC(C)=CCc1c(O)n(Cc2ccc(F)cc2)c2nc3c(n2c1=O)C(=O)N(C)CN3C | 49% | 18% | – | – | – | – | – | – | 7.6 mg/kg | – | – | 24%
8 | CN1CN(C)c2nc3n(Cc4ccccc4)c(O)c(CCO)c(=O)n3c2C1=O | – | 8% | – | – | – | – | – | – | – | – | – | –
9 | CCCc1c(O)n(Cc2cccs2)c2nc3c(n2c1=O)C(=O)N(C)CN3C | 51% | – | 20% | – | – | 20% | 13% | – | – | – | – | –
10 | CSc1c(O)n(Cc2ccccc2)c2nc3c(n2c1=O)C(=O)N(C)CN3C | – | 10% | – | 33% | 61% | – | – | – | – | – | – | –
11 | CN(C)/C=c1\c(=O)n(Cc2ccccc2)c2nc3c(n2c1=O)C(=O)N(C)CN3C | – | 27% | – | – | – | – | – | – | – | – | – | –
12 | CN1CN(C)c2nc3n(Cc4ccccc4)c(O)c(Cc4ccccc4)c(=O)n3c2C1=O | 49% | 5% | 34% | 46% | 63% | – | – | – | – | – | – | –
